In ChEMBL document CHEMBL1135327, “Comparison of the prevention of aflatoxin b(1)-induced genotoxicity by quercetin and quercetin pentaacetate” (2002):

Legend:
[1] = The compound was evaluated for in Vitro binding of AFB1 to DNA in rat liver microsomes; Pre-incubation time being 20 mins; settings: Microsome
Rattus norvegicus [2] = species: Rattus norvegicus; experiment: Effect of compound on AFB1-induced micronuclei formation in rat bone marrow cells in the presence of AFB1 (Activity: Micronucleated cells/1000 cells); assay type: functional
[3] = The compound was evaluated for in Vitro binding of AFB1 to DNA in rat liver microsomes; Pre-incubation time being 10 mins; settings: Microsome
Rattus norvegicus [4] = species: Rattus norvegicus; experiment: Effect of compound on AFB1-induced micronuclei formation in rat bone marrow cells (Activity: Micronucleated cells/1000 cells); assay type: functional
Rattus norvegicus [5] = species: Rattus norvegicus; experiment: Influence (2 uM) on transacetylase catalyzed time dependent activation of NADPH cytochrome C reductase at pre-incubation time being 20 mins; assay type: functional
How it was run: (§1)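 Rat liver microsomes were preincubated at 37 °C with test compound (in DMSO) in 0.05 M phosphate buffer, pH 7.7. Aliquots were taken at 5, 10, 20 and 30 min into a cuvette with EDTA, cytochrome C and NADPH. NADPH–cytochrome C reductase activity was followed at 550 nm. Values are means of four observations.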

[6] = The compound was evaluated for in Vitro binding of AFB1 to DNA in rat liver microsomes; Pre-incubation time being 30 mins; settings: Microsome
Rattus norvegicus [7] = species: Rattus norvegicus; experiment: Influence (2 uM) on transacetylase catalyzed time dependent activation of NADPH cytochrome C reductase at pre-incubation time being 30 mins; assay type: functional; how it was run: as §1
Rattus norvegicus [8] = species: Rattus norvegicus; experiment: Influence (2 uM) on transacetylase catalyzed time dependent activation of NADPH cytochrome C reductase at pre-incubation time being 10 mins; assay type: functional; how it was run: as §1
Rattus norvegicus [9] = species: Rattus norvegicus; experiment: Influence (2 uM) on transacetylase catalyzed time dependent activation of NADPH cytochrome C reductase at pre-incubation time being 5 mins; assay type: functional; how it was run: as §1
Rattus norvegicus [10] = species: Rattus norvegicus; experiment: Influence (5 uM) on transacetylase catalyzed time dependent activation of NADPH cytochrome C reductase at pre-incubation time being 30 mins; assay type: functional; how it was run: as §1
Rattus norvegicus [11] = species: Rattus norvegicus; experiment: Influence (5 uM) on transacetylase catalyzed time dependent activation of NADPH cytochrome C reductase at pre-incubation time being 20 mins; assay type: functional; how it was run: as §1
Rattus norvegicus [12] = species: Rattus norvegicus; experiment: Influence (5 uM) on transacetylase catalyzed time dependent activation of NADPH cytochrome C reductase at pre-incubation time being 5 mins; assay type: functional; how it was run: as §1
Rattus norvegicus [13] = species: Rattus norvegicus; experiment: Influence (5 uM) on transacetylase catalyzed time dependent activation of NADPH cytochrome C reductase at pre-incubation time being 10 mins; assay type: functional; how it was run: as §1

SMILES | inhibition [1] | Activity (Rattus norvegicus [2]) | inhibition [3] | Activity (Rattus norvegicus [4]) | Activation (Rattus norvegicus [5]) | inhibition [6] | Activation (Rattus norvegicus [7]) | Activation (Rattus norvegicus [8]) | Activation (Rattus norvegicus [9]) | Activation (Rattus norvegicus [10]) | Activation (Rattus norvegicus [11]) | Activation (Rattus norvegicus [12]) | Activation (Rattus norvegicus [13])
CC(=O)Oc1ccc2c(C)cc(=O)oc2c1OC(C)=O | 37.5% | 3.75 | 19% | 2.25 | 39.9% | 56.8% | 57.6% | 18.9% | 10.2% | – | – | – | –
Cc1cc(=O)oc2c(O)c(O)ccc12 [4-METHYLDAPHNETIN] | 8.2% | – | 8.5% | – | – | 8.9% | – | – | – | 3.5% | 3.1% | 2.8% | 2.5%
CC(=O)Oc1cc(OC(C)=O)c2c(=O)c(OC(C)=O)c(-c3ccc(OC(C)=O)c(OC(C)=O)c3)oc2c1 | 12.8% | 4.75 | 6.7% | 2.25 | – | 18% | – | – | – | 37% | 25% | 7.1% | 13.3%
O=c1c(O)c(-c2ccc(O)c(O)c2)oc2cc(O)cc(O)c12 [QUERCETIN] | 5.2% | 6 | 5.7% | 2 | – | 6.2% | – | – | – | 5.7% | 5.4% | 3.7% | 3.3%
